Measured values as given in the array DNA melting data of Ke et al. (doi:10.1101/2024.01.08.574731).

What was measured:
[1] = folding enthalpy; higher = less favourable; fluorescence melt of hairpins on a sequencing array, two-state fit; details: sodium 0.088 M
In short: (§1)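 Bootstrapped two-state fits yielded melting temperature and folding enthalpy for library hairpins. Cy3 fluorescence, with annealed Cy3 and quencher oligos, was imaged on a sequenced MiSeq flow cell in 50 mM Na-HEPES pH 8.0, 25 mM NaCl in 2.5 °C steps up to 60 °C, and normalised to pre-quench Cy3 and to control constructs. Four replicates were combined by inverse variance, and fitted temperatures were raised by 9.35 °C to match UV melts.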

[2] = melting temperature; fluorescence melt of hairpins on a sequencing array, two-state fit, raised by 9.35 °C to match UV melts; details: sodium 0.088 M
In short: as §1

Sequence	folding enthalpy [1]	Tm [2]
GATCCGTTTTCGGATC ((((((....))))))	-42.2 kcal/mol	61.8 °C
GATCCTAAAAGGATC ((((((...))))))	-36.3 kcal/mol	54.3 °C
GATCCTAAGCAGGATC ((((((....))))))	-29.9 kcal/mol	52.9 °C
GATCCTACCGAGGATC ((((((....))))))	-39.2 kcal/mol	51.2 °C
GATCCTACTTAGGATC ((((((....))))))	-37.3 kcal/mol	53.2 °C
GATCCTAGCGAGGATC ((((((....))))))	-32.9 kcal/mol	52.8 °C
GATCCTAGGAGGATC ((((((...))))))	-35.3 kcal/mol	54.1 °C
GATCCTAGTCAGGATC ((((((....))))))	-45.9 kcal/mol	51.6 °C
GATCCTATAAAGGATC ((((((....))))))	-38.6 kcal/mol	51.8 °C
GATCCTATAGAGGATC ((((((....))))))	-28.9 kcal/mol	50.4 °C
GATCCTATTGAGGATC ((((((....))))))	-40.9 kcal/mol	51.4 °C
GATCCTCAAGAGGATC ((((((....))))))	-38 kcal/mol	53.4 °C
GATCCTCCGCAGGATC ((((((....))))))	-14.5 kcal/mol	44.6 °C
GATCCTCCTCAGGATC ((((((....))))))	-45.2 kcal/mol	50.2 °C
GATCCTCCTGAGGATC ((((((....))))))	-41.2 kcal/mol	57.2 °C
GATCCTCGACAGGATC ((((((....))))))	-35.6 kcal/mol	48.5 °C
GATCCTCGCAGGATC ((((((...))))))	-33.8 kcal/mol	55.5 °C
GATCCTCGGAAGGATC ((((((....))))))	-34.4 kcal/mol	50.2 °C
GATCCTCGGCAGGATC ((((((....))))))	-29.4 kcal/mol	49.7 °C
GATCCTCGGGAGGATC ((((((....))))))	-37.7 kcal/mol	56.1 °C
GATCCTCGTTAGGATC ((((((....))))))	-39.1 kcal/mol	51.7 °C
GATCCTCTAAGGATC ((((((...))))))	-33.3 kcal/mol	54.3 °C
GATCCTCTGGAGGATC ((((((....))))))	-39.5 kcal/mol	58.3 °C
GATCCTCTTAAGGATC ((((((....))))))	-42.5 kcal/mol	52.9 °C

Sequence	folding enthalpy [1]	Tm [2]
GATCCTGACAGGATC ((((((...))))))	-38.9 kcal/mol	55.7 °C
GATCCTGACTAGGATC ((((((....))))))	-43.3 kcal/mol	56.7 °C
GATCCTGAGAAGGATC ((((((....))))))	-40.2 kcal/mol	57.6 °C
GATCCTGATCAGGATC ((((((....))))))	-39.8 kcal/mol	56.1 °C
GATCCTGCCAAGGATC ((((((....))))))	-38.6 kcal/mol	65.6 °C
GATCCTGCCAGGATC ((((((...))))))	-34.7 kcal/mol	56.6 °C
GATCCTGCTAAGGATC ((((((....))))))	-46.2 kcal/mol	63.2 °C
GATCCTGGAAACAGAATC (((.(((....))).)))	-16.8 kcal/mol	30.1 °C
GATCCTGGAAACAGGACC (.(((((....))))).)	-14.4 kcal/mol	40.1 °C
GATCCTGGGCAGGATC ((((((....))))))	-35.7 kcal/mol	54.2 °C
GATCCTGGGTAGGATC ((((((....))))))	-33.4 kcal/mol	51.3 °C
GATCCTGGTAGGATC ((((((...))))))	-32.6 kcal/mol	54.6 °C
GATCCTGGTGAGGATC ((((((....))))))	-42.1 kcal/mol	52.5 °C
GATCCTGTACAGGATC ((((((....))))))	-40.7 kcal/mol	60.2 °C
GATCCTGTGAAGGATC ((((((....))))))	-35.4 kcal/mol	58.4 °C
GATCCTGTTAGGATC ((((((...))))))	-38.1 kcal/mol	55.4 °C
GATCCTGTTTAGGATC ((((((....))))))	-44.3 kcal/mol	52.6 °C
GATCCTTAAGAGGATC ((((((....))))))	-38.1 kcal/mol	50.9 °C
GATCCTTACCAGGATC ((((((....))))))	-33.6 kcal/mol	52.1 °C
GATCCTTAGAAGGATC ((((((....))))))	-33.8 kcal/mol	50.2 °C
GATCCTTAGTAGGATC ((((((....))))))	-35.8 kcal/mol	50.3 °C
GATCCTTATTAGGATC ((((((....))))))	-37.8 kcal/mol	51.7 °C
GATCCTTCAGAGGATC ((((((....))))))	-48.2 kcal/mol	51.6 °C
GATCCTTCCAAGGATC ((((((....))))))	-47 kcal/mol	55.3 °C

Sequence	folding enthalpy [1]	Tm [2]
GATCCTTCTTAGGATC ((((((....))))))	-41.8 kcal/mol	52.8 °C
GATCCTTGAAAGGATC ((((((....))))))	-42.3 kcal/mol	51.9 °C
GATCCTTTAGAGGATC ((((((....))))))	-43.7 kcal/mol	52.2 °C
GATCGAAAAATCGATC ((((((....))))))	-25.5 kcal/mol	43.9 °C
GATCGAAACGTCGATC ((((((....))))))	-41.4 kcal/mol	50.3 °C
GATCGAAAGGTCGATC ((((((....))))))	-28.7 kcal/mol	47.7 °C
GATCGAAATCTCGATC ((((((....))))))	-32.7 kcal/mol	48.7 °C
GATCGAAATGTCGATC ((((((....))))))	-36.8 kcal/mol	48.7 °C
GATCGAACGATCGATC ((((((....))))))	-18.9 kcal/mol	52.8 °C
GATCGAACGGTCGATC ((((((....))))))	-51.2 kcal/mol	51.1 °C
GATCGAACTTTCGATC ((((((....))))))	-35.6 kcal/mol	53.4 °C
GATCGAAGACTCGATC ((((((....))))))	-30.3 kcal/mol	48.5 °C
GATCGAAGATTCGATC ((((((....))))))	-35.5 kcal/mol	51.4 °C
GATCGAAGCCTCGATC ((((((....))))))	-33 kcal/mol	50.9 °C
GATCGAAGTCTCGATC ((((((....))))))	-35.1 kcal/mol	49.2 °C
GATCGAAGTTCGATC ((((((...))))))	-38.4 kcal/mol	50.3 °C
GATCGAAGTTTCGATC ((((((....))))))	-44.8 kcal/mol	53.5 °C
GATCGAATTTTCGATC ((((((....))))))	-36.1 kcal/mol	55.1 °C
GATCGACACGTCGATC ((((((....))))))	-33.7 kcal/mol	59.7 °C
GATCGACAGATCGATC ((((((....))))))	-16.1 kcal/mol	54.8 °C
GATCGACATATCGATC ((((((....))))))	-43.4 kcal/mol	51.7 °C
GATCGACATCTCGATC ((((((....))))))	-36 kcal/mol	50.3 °C
GATCGACCGATCGATC ((((((....))))))	-25.4 kcal/mol	51.6 °C
GATCGACCGTCGATC ((((((...))))))	-36 kcal/mol	49 °C
